Assay results as given in ChEMBL document CHEMBL1152161, “A facile synthesis, antibacterial, and antitubercular studies of some piperidin-4-one and tetrahydropyridine derivatives” (2008).
≈ marks a conversion by molar mass, not a printed value. Calls of active or inactive are those of the source. The calls are words filed in the database; no cut-off is given here.

Legend:
Enterococcus faecalis [1] = test: Antibacterial activity against Enterococcus faecalis by broth micro dilution method; assay type: functional
In short: (§1)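 MIC90 was found by broth microdilution following NCCLS methods. Compounds were tested up to a top concentration of […]. Linezolid and trovafloxacin served as positive controls and DMSO as the negative control.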

Enterococcus faecalis [2] = test: Antibacterial activity against vancomycin-resistant Enterococcus faecalis at 128 ug/mL by broth micro dilution method; assay type: functional, organism-based
In short: (§2)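 MIC90 was determined by broth microdilution following NCCLS methods. Linezolid and trovafloxacin were run as positive controls, with DMSO as the negative control. Compounds were tested up to a top concentration of 128.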

Haemophilus influenzae [3] = test: Antibacterial activity against Haemophilus influenzae at 128 ug/mL by broth micro dilution method; assay type: functional, organism-based
Enterococcus faecium [4] = test: Antibacterial activity against Enterococcus faecium at 128 ug/mL by broth micro dilution method; assay type: functional, organism-based
[5] = system: Staphylococcus epidermidis; test: Antibacterial activity against methicillin-resistant Staphylococcus epidermidis at 128 ug/mL by broth micro dilution method; assay type: functional, organism-based; in short: as §2
Enterococcus faecium [6] = test: Antibacterial activity against vancomycin-resistant Enterococcus faecium by broth micro dilution method; assay type: functional; conditions: for MIC90: Enterococcus faecium; in short: as §2
Moraxella catarrhalis [7] = test: Antibacterial activity against Moraxella catarrhalis at 128 ug/mL by broth micro dilution method; assay type: functional, organism-based
Escherichia coli [8] = test: Antibacterial activity against Escherichia coli LCB0012 at 128 ug/mL by broth micro dilution method; assay type: functional, organism-based
Klebsiella pneumoniae = test: Antibacterial activity against Klebsiella pneumoniae at 128 ug/mL by broth micro dilution method; assay type: functional, organism-based
Escherichia coli [9] = test: Antibacterial activity against Escherichia coli LCB0010 at 128 ug/mL by broth micro dilution method; assay type: functional, organism-based
Staphylococcus aureus [10] = test: Antibacterial activity against methicillin-resistant Staphylococcus aureus at 128 ug/mL by broth micro dilution method; assay type: functional, organism-based; in short: as §2
[11] = system: Mycobacterium tuberculosis; test: Antitubercular activity against Mycobacterium tuberculosis H37Rv ATCC 27294 by radiometric respiratory technique; assay type: functional
Staphylococcus aureus [12] = test: Antibacterial activity against Staphylococcus aureus by broth micro dilution method; assay type: functional; in short: as §1
[13] = system: Mycobacterium tuberculosis; test: Antitubercular potency, ratio of Isoniazid MIC to drug MIC against Mycobacterium tuberculosis H37Rv ATCC 27294; assay type: functional
[14] = system: Mycobacterium tuberculosis; test: Antitubercular potency, ratio of Rifampicin MIC to drug MIC against Mycobacterium tuberculosis H37Rv ATCC 27294; assay type: functional
Enterococcus faecalis [15] = test: Antibacterial activity against vancomycin and linezolid-resistant Enterococcus faecalis at 128 ug/mL by broth micro dilution method; assay type: functional, organism-based; in short: as §2
Pseudomonas aeruginosa = test: Antibacterial activity against Pseudomonas aeruginosa at 128 ug/mL by broth micro dilution method; assay type: functional, organism-based
Escherichia coli [16] = test: Antibacterial activity against Escherichia coli LCB0011 at 128 ug/mL by broth micro dilution method; assay type: functional, organism-based
[17] = system: Staphylococcus epidermidis; test: Antibacterial activity against Staphylococcus epidermidis at 128 ug/mL by broth micro dilution method; assay type: functional, organism-based
Staphylococcus aureus [18] = test: Antibacterial activity against Staphylococcus aureus at 128 ug/mL by broth micro dilution method; assay type: functional, organism-based
Enterococcus faecium [19] = test: Antibacterial activity against vancomycin-resistant Enterococcus faecium at 128 ug/mL by broth micro dilution method; assay type: functional, organism-based; in short: as §2
Enterococcus faecalis [20] = test: Antibacterial activity against Enterococcus faecalis at 128 ug/mL by broth micro dilution method; assay type: functional, organism-based
Escherichia coli [21] = test: Antibacterial activity against Escherichia coli LCB0011 by broth micro dilution method; assay type: functional; in short: as §1
[22] = system: Mycobacterium tuberculosis; test: Antitubercular activity against Mycobacterium tuberculosis H37Rv ATCC 27294 at 256 ug/mL by radiometric respiratory technique; assay type: functional, organism-based
Enterococcus faecalis [23] = test: Antibacterial activity against vancomycin and linezolid-resistant Enterococcus faecalis by broth micro dilution method; assay type: functional; in short: as §2
Moraxella catarrhalis [24] = test: Antibacterial activity against Moraxella catarrhalis by broth micro dilution method; assay type: functional; in short: as §1
[25] = system: Staphylococcus epidermidis; test: Antibacterial activity against Staphylococcus epidermidis by broth micro dilution method; assay type: functional; in short: as §2
Staphylococcus aureus [26] = test: Antibacterial activity against methicillin-resistant Staphylococcus aureus by broth micro dilution method; assay type: functional; in short: as §2
Enterococcus faecalis [27] = test: Antibacterial activity against vancomycin-resistant Enterococcus faecalis by broth micro dilution method; assay type: functional; in short: as §2
[28] = system: Staphylococcus epidermidis; test: Antibacterial activity against methicillin-resistant Staphylococcus epidermidis by broth micro dilution method; assay type: functional; in short: as §2
Escherichia coli [29] = test: Antibacterial activity against Escherichia coli LCB0012 by broth micro dilution method; assay type: functional; in short: as §1
Haemophilus influenzae [30] = test: Antibacterial activity against Haemophilus influenzae by broth micro dilution method; assay type: functional; in short: as §1
Enterococcus faecium [31] = test: Antibacterial activity against Enterococcus faecium by broth micro dilution method; assay type: functional; in short: as §1

| SMILES | MIC90 (Enterococcus faecalis [1]) [µg/mL] | Activity (Enterococcus faecalis [2]) | Activity (Haemophilus influenzae [3]) | Activity (Enterococcus faecium [4]) | Activity [5] | MIC90 (Enterococcus faecium [6]) [µg/mL] | Activity (Moraxella catarrhalis [7]) | Activity (Escherichia coli [8]) | Activity (Klebsiella pneumoniae) | Activity (Escherichia coli [9]) | Activity (Staphylococcus aureus [10]) | MIC [11] [µg/mL] | MIC90 (Staphylococcus aureus [12]) [µg/mL] | Activity (Enterococcus faecalis [15]) | Activity (Pseudomonas aeruginosa) | Activity (Escherichia coli [16]) | Activity [17] | Activity (Enterococcus faecalis [20]) | MIC90 (Escherichia coli [21]) [µg/mL] | MIC90 (Escherichia coli [29]) [µg/mL] | other results |
| --- | --- | --- | --- | --- | --- | --- | --- | --- | --- | --- | --- | --- | --- | --- | --- | --- | --- | --- | --- | --- | --- |
| COc1ccccc1C1C(C)C(=O)C(C)C(c2ccccc2OC)N1C(=O)Cn1cnc2ccccc21 (stereo unspecified) | 64 (≈ 129 µM) | inactive | inactive | inactive | inactive | 16 (≈ 32.2 µM) | inactive | inactive | inactive | inactive | inactive | 128 (≈ 257 µM) | 32 (≈ 64.3 µM) | inactive | inactive | inactive | inactive |  |  |  | Ratio [13]: 0.19; Ratio [14]: 25 |
| COc1cc(OC)cc(C2CC(=O)C(C)C(c3cc(OC)cc(OC)c3)N2C(=O)Cn2cnc3ccccc32)c1 (stereo unspecified) |  | inactive | inactive | inactive | inactive |  | inactive | inactive | inactive | inactive | inactive |  |  | inactive | inactive | inactive | inactive | inactive |  |  | Activity (Staphylococcus aureus [18]): inactive; Activity (Enterococcus faecium [19]): inactive |
| CCOC(=O)C1=C(OS(=O)(=O)c2ccccc2[N+](=O)[O-])CC(c2ccccc2)N(C(=O)CCl)C1c1ccccc1 (stereo unspecified) | 128 (≈ 219 µM) | inactive | inactive | inactive | inactive | 128 (≈ 219 µM) | inactive | inactive | inactive | inactive | inactive |  | 64 (≈ 109 µM) | inactive | inactive |  | inactive |  | 128 (≈ 219 µM) |  | Activity [22]: inactive |
| CCOC(=O)C1=C(O)CC(c2ccccc2)N(C(=O)Cn2cnc3ccccc32)C1c1ccccc1 (stereo unspecified) | 128 (≈ 266 µM) | inactive | inactive | inactive | inactive | 64 (≈ 133 µM) |  | inactive | inactive | inactive | inactive | 16 (≈ 33.2 µM) | 32 (≈ 66.5 µM) |  | inactive | inactive |  |  |  |  | MIC90 (Enterococcus faecalis [23]): 128 µg/mL (≈ 266 µM); MIC90 (Moraxella catarrhalis [24]): 64 µg/mL (≈ 133 µM); Ratio [13]: 1.56; Ratio [14]: 200; MIC90 [25]: 128 µg/mL (≈ 266 µM) |
| NNC(=O)c1ccncc1 [ISONIAZID] |  |  |  |  |  |  |  |  |  |  |  | 0.25 (≈ 1.82 µM) |  |  |  |  |  |  |  |  |  |
| Cc1ccc(C2C(C)C(=O)C(C)C(c3ccc(C)cc3)N2C(=O)Cn2cnc3ccccc32)cc1 (stereo unspecified) | 128 (≈ 275 µM) |  | inactive | inactive | inactive | 32 (≈ 68.7 µM) | inactive |  | inactive | inactive |  |  | 64 (≈ 137 µM) | inactive | inactive |  | inactive |  | 128 (≈ 275 µM) |  | MIC90 (Staphylococcus aureus [26]): 64 µg/mL (≈ 137 µM); MIC90 (Enterococcus faecalis [27]): 128 µg/mL (≈ 275 µM) |
| CCOC(=O)C1=C(OS(=O)(=O)c2cccs2)CC(c2ccccc2)N(C(=O)CCl)C1c1ccccc1 (stereo unspecified) |  | inactive | inactive | inactive |  |  |  | inactive | inactive | inactive |  | 32 (≈ 58.6 µM) | 32 (≈ 58.6 µM) | inactive | inactive |  |  | inactive | 128 (≈ 234 µM) |  | MIC90 (Staphylococcus aureus [26]): 64 µg/mL (≈ 117 µM); MIC90 (Moraxella catarrhalis [24]): 32 µg/mL (≈ 58.6 µM); Activity (Enterococcus faecium [6]): 32 µg/mL; Ratio [13]: 0.78; MIC90 [28]: 128 µg/mL (≈ 234 µM); Ratio [14]: 100; MIC90 [25]: 64 µg/mL (≈ 117 µM) |
| Cc1ccc(C2CC(=O)C(C)C(c3ccc(C)cc3)N2C(=O)Cn2cnc3ccccc32)cc1 (stereo unspecified) |  | inactive | inactive | inactive | inactive | 64 (≈ 142 µM) | inactive |  | inactive | inactive | inactive |  |  | inactive | inactive | inactive | inactive | inactive |  | 128 (≈ 283 µM) | Activity (Staphylococcus aureus [18]): inactive |
| C=Cc1ccc(S(=O)(=O)OC2=C(C(=O)OCC)C(c3ccccc3)N(C(=O)CCl)C(c3ccccc3)C2)cc1 (stereo unspecified) |  | inactive |  | inactive | inactive |  | inactive |  | inactive | inactive | inactive |  |  | inactive | inactive |  | inactive | inactive | 128 (≈ 226 µM) | 128 (≈ 226 µM) | Activity (Staphylococcus aureus [18]): inactive; MIC90 (Haemophilus influenzae [30]): 128 µg/mL (≈ 226 µM); Activity (Enterococcus faecium [19]): inactive |
| CO[C@H]1/C=C/O[C@@]2(C)Oc3c(C)c(O)c4c(O)c(c(/C=N/N5CCN(C)CC5)c(O)c4c3C2=O)NC(=O)/C(C)=C\C=C\[C@H](C)[C@H](O)[C@@H](C)[C@@H](O)[C@@H](C)[C@H](OC(C)=O)[C@@H]1C [RIFAMPIN] |  |  |  |  |  |  |  |  |  |  |  | 32 (≈ 38.9 µM) |  |  |  |  |  |  |  |  |  |
| COc1ccc(C2C(C)C(=O)C(C)C(c3ccc(OC)cc3)N2C(=O)Cn2cnc3ccccc32)cc1 (stereo unspecified) | 64 (≈ 129 µM) | inactive | inactive | inactive | inactive | 16 (≈ 32.2 µM) |  |  | inactive | inactive |  | 64 (≈ 129 µM) | 16 (≈ 32.2 µM) | inactive | inactive | inactive | inactive |  |  | 128 (≈ 257 µM) | MIC90 (Staphylococcus aureus [26]): 128 µg/mL (≈ 257 µM); MIC90 (Moraxella catarrhalis [24]): 16 µg/mL (≈ 32.2 µM); Ratio [13]: 0.39; Ratio [14]: 50 |
| CC1C(=O)C(C)C(c2ccccc2Cl)N(C(=O)Cn2cnc3ccccc32)C1c1ccccc1Cl (stereo unspecified) |  | inactive | inactive | inactive |  |  | inactive | inactive | inactive | inactive | inactive |  | 64 (≈ 126 µM) | inactive | inactive | inactive | inactive | inactive |  |  | Activity (Enterococcus faecium [19]): inactive; MIC90 [28]: 128 µg/mL (≈ 253 µM) |
| CC(=O)NC[C@H]1CN(c2ccc(N3CCOCC3)c(F)c2)C(=O)O1 [LINEZOLID] | 2 (≈ 5.93 µM) |  |  |  |  | 2 (≈ 5.93 µM) |  |  | inactive | inactive |  |  | 1 (≈ 2.96 µM) |  | inactive |  |  |  | 16 (≈ 47.4 µM) | 64 (≈ 190 µM) | MIC90 (Staphylococcus aureus [26]): 2 µg/mL (≈ 5.93 µM); MIC90 (Enterococcus faecalis [23]): 64 µg/mL (≈ 190 µM); MIC90 (Enterococcus faecium [31]): 2 µg/mL (≈ 5.93 µM); MIC90 (Moraxella catarrhalis [24]): 8 µg/mL (≈ 23.7 µM); MIC90 (Enterococcus faecalis [27]): 2 µg/mL (≈ 5.93 µM); MIC90 (Haemophilus influenzae [30]): 16 µg/mL (≈ 47.4 µM); MIC90 [28]: 2 µg/mL (≈ 5.93 µM); MIC90 [25]: 1 µg/mL (≈ 2.96 µM) |
| COc1ccc(C2CC(=O)C(C)C(c3ccc(OC)cc3)N2C(=O)Cn2cnc3ccccc32)cc1 (stereo unspecified) |  | inactive | inactive | inactive | inactive | 128 (≈ 265 µM) | inactive |  | inactive | inactive | inactive |  |  | inactive | inactive | inactive | inactive | inactive |  | 128 (≈ 265 µM) | Activity (Staphylococcus aureus [18]): inactive |
